Here are results for 24 compounds from ChEMBL document CHEMBL2384914, “Synthetic tactics of new class of 4-aminothieno[2,3-d]pyrimidine-6-carbonitrile derivatives acting as antimicrobial agents” (2013).

What is called MIC is the lowest concentration that inhibits growth of the organism.

Assay [1] relates to Aspergillus clavatus. Description: Antifungal activity against Aspergillus clavatus MTCC 1323 assessed as growth inhibition by broth microdilution method. The class given is functional. On the technique in general: Broth dilution looks for growth in wells or tubes with falling amounts of substance.
The next assay relates to Aspergillus niger. Description: Antifungal activity against Aspergillus niger MTCC 282 assessed as growth inhibition by broth microdilution method. The class given is functional. The method, boiled down: (§1)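 Fungal MTCC cultures were tested by broth microdilution with DMSO-diluted drug in serial dilutions, as a primary screen followed by a second dilution set for actives. MIC was the lowest concentration inhibiting growth. Each experiment was run three times and the MICs averaged.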

The subject of another assay is Candida albicans. Description: Antifungal activity against Candida albicans MTCC 227 assessed as growth inhibition by broth microdilution method. In kind it is functional. A digest of the protocol: as §1
The next assay concerns Streptococcus pyogenes. Description: Antibacterial activity against Streptococcus pyogenes MTCC 442 assessed as growth inhibition by broth microdilution method. The class given is functional.
The subject of a further assay is Staphylococcus aureus. Description: Antibacterial activity against Staphylococcus aureus MTCC 96 assessed as growth inhibition by broth microdilution method. The class given is functional.
In a further assay the test system is Pseudomonas aeruginosa. Description: Antibacterial activity against Pseudomonas aeruginosa MTCC 441 assessed as growth inhibition by broth microdilution method. In kind it is functional.
In a further assay the test system is Escherichia coli. Description: Antibacterial activity against Escherichia coli MTCC 443 assessed as growth inhibition by broth microdilution method. In kind it is functional.
Assay [2] has as its system Aspergillus clavatus. The following applies: MTCC 1323.

Consider `CCN(CC)c1ncnc2sc(C#N)c(-c3ccc(Cl)cc3)c12`, for which the MIC is more than 1000 µg/mL in the assay with Aspergillus clavatus [1]; more than 1000 µg/mL with Aspergillus niger; 1000 µg/mL in the assay with Candida albicans; 200 µg/mL in the assay with Streptococcus pyogenes; 200 µg/mL in the assay on Staphylococcus aureus; 250 µg/mL in the assay with Pseudomonas aeruginosa. Also, the MIC with Escherichia coli was 200 µg/mL.
In the case of NYSTATIN, the MIC in the assay with Aspergillus niger, with Candida albicans and with Aspergillus clavatus [2] was 100 µg/mL throughout.
Regarding `O=C(N[C@H](CO)[C@H](O)c1ccc([N+](=O)[O-])cc1)C(Cl)Cl` [CHLORAMPHENICOL], the MIC with Streptococcus pyogenes, in the assay with Staphylococcus aureus, in the assay with Pseudomonas aeruginosa and in the assay with Escherichia coli was 50 µg/mL each time.
As to `CC1(C)S[C@@H]2[C@H](NC(=O)[C@H](N)c3ccccc3)C(=O)N2[C@H]1C(=O)O` [AMPICILLIN], the MIC in the assay with Streptococcus pyogenes was determined as 100 µg/mL; with Staphylococcus aureus, 250 µg/mL; in the assay with Escherichia coli, 100 µg/mL.
For the compound `N#Cc1sc2ncnc(NCc3ccccc3)c2c1-c1ccc(Cl)cc1`, the minimal inhibitory concentration (MIC) stood at 1000 µg/mL with Aspergillus clavatus [1]; 1000 µg/mL in the assay on Aspergillus niger; 1000 µg/mL in the assay on Candida albicans; 125 µg/mL in the assay on Streptococcus pyogenes; 100 µg/mL in the assay on Staphylococcus aureus; 250 µg/mL in the assay on Pseudomonas aeruginosa. Also, in the assay on Escherichia coli, the MIC amounted to 250 µg/mL.
As for `N#Cc1sc2ncnc(N3CCOCC3)c2c1-c1ccc(Cl)cc1`, the MIC was more than 1000 µg/mL in the assay on Aspergillus clavatus [1]; more than 1000 µg/mL in the assay on Aspergillus niger; 1000 µg/mL in the assay on Candida albicans; 250 µg/mL in the assay with Streptococcus pyogenes; 250 µg/mL with Staphylococcus aureus; 200 µg/mL with Pseudomonas aeruginosa. In addition, in the assay with Escherichia coli, the MIC came out at 125 µg/mL.
As for `Cc1ccccc1Nc1ncnc2sc(C#N)c(-c3ccc(Cl)cc3)c12`, the MIC is more than 1000 µg/mL with Aspergillus clavatus [1]; more than 1000 µg/mL in the assay with Aspergillus niger; more than 1000 µg/mL in the assay on Candida albicans; 125 µg/mL in the assay on Streptococcus pyogenes; 250 µg/mL with Staphylococcus aureus; 200 µg/mL with Pseudomonas aeruginosa. Besides, the MIC in the assay with Escherichia coli was 200 µg/mL.
Take `N#Cc1sc2ncnc(N3CCN(c4cccc(Cl)c4Cl)CC3)c2c1-c1ccc(Cl)cc1`: the MIC in the assay on Aspergillus clavatus [1] was 1000 µg/mL; in the assay on Aspergillus niger, 500 µg/mL; with Candida albicans it was 1000 µg/mL; with Streptococcus pyogenes it was 250 µg/mL; in the assay on Staphylococcus aureus it was 250 µg/mL; in the assay on Pseudomonas aeruginosa, 100 µg/mL. In addition, the MIC in the assay with Escherichia coli is 200 µg/mL.
Regarding `N#Cc1sc2nc[nH]c(=O)c2c1-c1ccc(Cl)cc1`, the MIC in the assay with Aspergillus clavatus [1] was more than 1000 µg/mL; in the assay on Aspergillus niger it was more than 1000 µg/mL; with Candida albicans, 500 µg/mL; in the assay with Streptococcus pyogenes, 250 µg/mL; in the assay on Staphylococcus aureus it was 200 µg/mL; with Pseudomonas aeruginosa, 62.5 µg/mL. Moreover, the MIC in the assay with Escherichia coli worked out at 100 µg/mL.
In the case of `N#Cc1sc2ncnc(N3CCNCC3)c2c1-c1ccc(Cl)cc1`, the MIC is more than 1000 µg/mL with Aspergillus clavatus [1]; 1000 µg/mL with Aspergillus niger; 1000 µg/mL with Candida albicans; 100 µg/mL in the assay on Streptococcus pyogenes; 62.5 µg/mL in the assay on Staphylococcus aureus; 250 µg/mL with Pseudomonas aeruginosa. In the assay on Escherichia coli, the MIC came out at 125 µg/mL.
As for `N#Cc1sc2ncnc(Nc3cccc(Cl)c3)c2c1-c1ccc(Cl)cc1`, the MIC with Aspergillus clavatus [1] was 500 µg/mL; in the assay with Aspergillus niger it was 500 µg/mL; in the assay on Candida albicans, more than 1000 µg/mL; in the assay on Streptococcus pyogenes it was 250 µg/mL; with Staphylococcus aureus it was 200 µg/mL; in the assay with Pseudomonas aeruginosa it was 100 µg/mL. Also, in the assay on Escherichia coli, the MIC worked out at 100 µg/mL.
With `N#Cc1sc2ncnc(Nc3ccccc3Cl)c2c1-c1ccc(Cl)cc1`, the MIC with Aspergillus clavatus [1] was more than 1000 µg/mL; in the assay on Aspergillus niger, more than 1000 µg/mL; in the assay with Candida albicans it was 500 µg/mL; in the assay with Streptococcus pyogenes, 100 µg/mL; in the assay with Staphylococcus aureus, 200 µg/mL; with Pseudomonas aeruginosa, 62.5 µg/mL. In addition, in the assay with Escherichia coli, the MIC turned out to be 125 µg/mL.
Turning to `NC(=O)c1sc(N)c(C(N)=O)c1-c1ccc(Cl)cc1`, the MIC with Aspergillus clavatus [1] is more than 1000 µg/mL; in the assay on Aspergillus niger it was more than 1000 µg/mL; in the assay with Candida albicans, 500 µg/mL; with Streptococcus pyogenes it was 200 µg/mL; in the assay with Staphylococcus aureus it was 250 µg/mL; with Pseudomonas aeruginosa, 250 µg/mL. The MIC with Escherichia coli stood at 200 µg/mL.
With GENTAMICIN, the MIC worked out at 0.5 µg/mL with Streptococcus pyogenes, 0.25 µg/mL in the assay with Staphylococcus aureus, 1 µg/mL in the assay on Pseudomonas aeruginosa and 0.05 µg/mL in the assay with Escherichia coli.
`N#Cc1sc2ncnc(Cl)c2c1-c1ccc(Cl)cc1`: the MIC came to 1000 µg/mL in the assay with Aspergillus clavatus [1]; 1000 µg/mL with Aspergillus niger; 1000 µg/mL in the assay on Candida albicans; 250 µg/mL in the assay with Streptococcus pyogenes; 100 µg/mL with Staphylococcus aureus; 250 µg/mL in the assay on Pseudomonas aeruginosa. The MIC in the assay with Escherichia coli was 200 µg/mL.
`N#Cc1sc2ncnc(N3CCCCC3)c2c1-c1ccc(Cl)cc1`: the MIC with Aspergillus clavatus [1] was more than 1000 µg/mL; in the assay with Aspergillus niger, more than 1000 µg/mL; with Candida albicans it was 250 µg/mL; in the assay with Streptococcus pyogenes, 200 µg/mL; in the assay with Staphylococcus aureus, 125 µg/mL; in the assay on Pseudomonas aeruginosa, 250 µg/mL. The MIC in the assay with Escherichia coli worked out at 250 µg/mL.
As for `CCn1cc(C(=O)O)c(=O)c2cc(F)c(N3CCNCC3)cc21` [NORFLOXACIN], the MIC in the assay with Streptococcus pyogenes, with Staphylococcus aureus, with Pseudomonas aeruginosa and in the assay on Escherichia coli was 10 µg/mL throughout.
For `Cc1cccc(Nc2ncnc3sc(C#N)c(-c4ccc(Cl)cc4)c23)c1`, the minimal inhibitory concentration (MIC) was more than 1000 µg/mL in the assay with Aspergillus clavatus [1]; more than 1000 µg/mL with Aspergillus niger; more than 1000 µg/mL in the assay on Candida albicans; 250 µg/mL in the assay on Streptococcus pyogenes; 250 µg/mL in the assay with Staphylococcus aureus; 200 µg/mL in the assay with Pseudomonas aeruginosa. Also, the MIC with Escherichia coli was determined as 250 µg/mL.
Take `CCOC(=O)N1CCN(c2ncnc3sc(C#N)c(-c4ccc(Cl)cc4)c23)CC1`: the MIC in the assay on Aspergillus clavatus [1] was 1000 µg/mL; in the assay with Aspergillus niger, 1000 µg/mL; with Candida albicans it was more than 1000 µg/mL; with Streptococcus pyogenes, 250 µg/mL; in the assay on Staphylococcus aureus, 250 µg/mL; with Pseudomonas aeruginosa it was 100 µg/mL. The MIC in the assay on Escherichia coli stood at 62.5 µg/mL.
`O=C(O)c1cn(C2CC2)c2cc(N3CCNCC3)c(F)cc2c1=O` [CIPROFLOXACIN]: the results for the MIC with Streptococcus pyogenes, in the assay on Staphylococcus aureus and with Escherichia coli were 50 µg/mL, 50 µg/mL and 25 µg/mL, respectively.
In the case of `NC(=O)c1sc2nc[nH]c(=O)c2c1-c1ccc(Cl)cc1`, the MIC with Aspergillus clavatus [1] was 500 µg/mL; in the assay on Aspergillus niger, 250 µg/mL; with Candida albicans, more than 1000 µg/mL; in the assay with Streptococcus pyogenes it was 200 µg/mL; in the assay on Staphylococcus aureus, 200 µg/mL; in the assay with Pseudomonas aeruginosa it was 200 µg/mL. The MIC in the assay with Escherichia coli amounted to 125 µg/mL.
`N#Cc1sc2ncnc(N3CCN(C(=O)C4COc5ccccc5O4)CC3)c2c1-c1ccc(Cl)cc1` (stereo not drawn): the MIC with Aspergillus clavatus [1] is 1000 µg/mL; with Aspergillus niger, 1000 µg/mL; with Candida albicans, 250 µg/mL; in the assay on Streptococcus pyogenes it was 125 µg/mL; in the assay on Staphylococcus aureus, 100 µg/mL; in the assay on Pseudomonas aeruginosa it was 250 µg/mL. Besides, the MIC with Escherichia coli came to 100 µg/mL.
Consider `N#Cc1sc2ncnc(N3CCN(c4nsc5ccccc45)CC3)c2c1-c1ccc(Cl)cc1`, for which the MIC in the assay with Aspergillus clavatus [1] is more than 1000 µg/mL; in the assay with Aspergillus niger, more than 1000 µg/mL; with Candida albicans it was 500 µg/mL; with Streptococcus pyogenes, 200 µg/mL; with Staphylococcus aureus, 200 µg/mL; in the assay with Pseudomonas aeruginosa, 250 µg/mL. Also, in the assay on Escherichia coli, the MIC stood at 100 µg/mL.
On to `COC1=CC(=O)C[C@@H](C)[C@]12Oc1c(Cl)c(OC)cc(OC)c1C2=O` [GRISEOFULVIN], for which the MIC in the assay with Aspergillus clavatus [1] was 100 µg/mL; in the assay on Aspergillus niger, 100 µg/mL; in the assay with Candida albicans it was 500 µg/mL.
